Reference: ChEMBL document CHEMBL1122190, “Mammary tumor inhibiting effect of 3,3'-diacetoxy-alpha, beta-dialkylstilbenes and of related stilbene oxides” (1982)

Assays:
Mus musculus [1] = experiment: Effect on estrogen and progesterone receptors positive hormone-dependent postmenopausal human mammary carcinoma tumor growth in nude mice at 3.0 mg/kg/day; assay type: functional
Summary of the method: (§1)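 Nude mice carried serially transplanted hormone-dependent human mammary carcinoma. Compounds in olive oil were given sc 6 times a week for 4-5 weeks. Two tumor diameters were measured weekly, and size at treatment start was set as 1. Tumor size was averaged after 5 weeks of therapy.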

[2] = test system: Estrogen receptor (Bos taurus); experiment: In vitro relative binding affinity for Estrogen receptor compared to [3H]estradiol
[3] = molecular target: T1, Estrogen receptor (Mus musculus) (UniProt O08537+P19785); experiment: Antiuterotrophic activity in mice at 50 ug dose; assay type: functional
Summary of the method: (§2)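 Dorfman uterine weight test in immature female NMRI mice, ten per group, 20 days old and 10-12 g at start. Compounds were given in olive oil sc once daily for 3 days. Mice were killed 24 h after the last injection, and uteri were removed, dried at 100 °C for 24 h and weighed.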

[4] = molecular target: T1, Estrogen receptor (Mus musculus); experiment: Percent inhibition of estrone-stimulated uterine growth in immature mouse at 5 ug dose; assay type: functional; summary of the method: as §2
[5] = molecular target: T1, Estrogen receptor (Mus musculus); experiment: Percent inhibition of estrone-stimulated uterine growth in immature mouse at 50 ug dose; assay type: functional; summary of the method: as §2
[6] = molecular target: T1, Estrogen receptor (Mus musculus); experiment: Antiuterotrophic activity in mice at 5 ug dose; assay type: functional; summary of the method: as §2
[7] = molecular target: T1, Estrogen receptor (Mus musculus); experiment: Percent inhibition of estrone-stimulated uterine growth in immature mouse at 100 ug dose; assay type: functional; summary of the method: as §2
[8] = molecular target: T1, Estrogen receptor (Mus musculus); experiment: Uterotrophic activity in mice at 100 ug dose; assay type: functional, tissue-based; details: Uterus; summary of the method: as §2
[9] = molecular target: T1, Estrogen receptor (Mus musculus); experiment: Uterotrophic activity in mice at 10 ug dose; assay type: functional, tissue-based; details: Uterus; summary of the method: as §2
[10] = molecular target: T1, Estrogen receptor (Mus musculus); experiment: Uterotrophic activity in mice at 1000 ug dose; assay type: functional, tissue-based; details: Uterus
Summary of the method: (§3)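 Dorfman uterine weight test in immature female NMRI mice (20 days old at start, 10-12 g; ten per group). Compound given sc daily in olive oil for 3 days. Animals killed 24 h after last injection; uteri removed, dried at 100 °C for 24 h and weighed.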

[11] = molecular target: T1, Estrogen receptor (Mus musculus); experiment: Antiuterotrophic activity in mice at 100 ug dose; assay type: functional; summary of the method: as §2
[12] = molecular target: T1, Estrogen receptor (Mus musculus); details: Uterus
Mus musculus [13] = experiment: Effect on estrogen and progesterone receptors positive hormone-dependent postmenopausal human mammary carcinoma tumor growth in nude mice at 2.0 mg/kg/day; assay type: functional; summary of the method: as §1
Rattus norvegicus [14] = experiment: Percent unchanged DMBA-induced hormone-dependent mammary carcinoma in rats at 2.0 mg/kg/day; assay type: functional
Summary of the method: (§4)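 Female Sprague-Dawley rats received a single 20 mg DMBA dose by gastric intubation at 50 days of age. About 4 weeks later, rats bearing at least one tumor >140 mm² were grouped in tens. Compounds in olive oil were given sc 6 times a week for 28 days. Tumor area (length × width) was measured twice weekly.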

Rattus norvegicus [15] = experiment: Percent remission of DMBA-induced hormone-dependent mammary carcinoma in rats at 2.0 mg/kg/day; assay type: functional; summary of the method: as §4
Rattus norvegicus [16] = experiment: Percent progression of DMBA-induced hormone-dependent mammary carcinoma in rats at 2.0 mg/kg/day; assay type: functional; summary of the method: as §4
Rattus norvegicus [17] = experiment: Effect on DMBA-induced hormone-dependent mammary carcinoma tumor growth in rats at 2.0 mg/kg/day; assay type: functional; summary of the method: as §4
Rattus norvegicus [18] = experiment: Percent partial remission of DMBA-induced hormone-dependent mammary carcinoma in rats at 2.0 mg/kg/day; assay type: functional; summary of the method: as §4
Rattus norvegicus [19] = experiment: Effect on DMBA-induced hormone-dependent mammary carcinoma tumor growth in rats at 2.0 mg/kg/day (number of tumors at test beginning)
Rattus norvegicus [20] = experiment: Percent unchanged DMBA-induced hormone-dependent mammary carcinoma in rats at 4.0 mg/kg/day; assay type: functional; summary of the method: as §4
Rattus norvegicus [21] = experiment: Percent remission of DMBA-induced hormone-dependent mammary carcinoma in rats at 4.0 mg/kg/day; assay type: functional; summary of the method: as §4
Rattus norvegicus [22] = experiment: Effect on DMBA-induced hormone-dependent mammary carcinoma tumor growth in rats at 4.0 mg/kg/day; assay type: functional; summary of the method: as §4
Rattus norvegicus [23] = experiment: Percent progression of DMBA-induced hormone-dependent mammary carcinoma in rats at 1.0 mg/kg/day; assay type: functional; summary of the method: as §4
[24] = molecular target: T1, Estrogen receptor (Mus musculus); experiment: Percent inhibition of estrone-stimulated uterine growth in immature mouse at 25 ug dose; assay type: functional; summary of the method: as §2
[25] = molecular target: T1, Estrogen receptor (Mus musculus); experiment: Antiuterotrophic activity in mice at 25 ug dose; assay type: functional; summary of the method: as §2
Rattus norvegicus [26] = experiment: Percent remission of DMBA-induced hormone-dependent mammary carcinoma in rats at 1.0 mg/kg/day; assay type: functional; summary of the method: as §4
Rattus norvegicus [27] = experiment: Percent partial remission of DMBA-induced hormone-dependent mammary carcinoma in rats at 1.0 mg/kg/day; assay type: functional; summary of the method: as §4
[28] = molecular target: T1, Estrogen receptor (Mus musculus); experiment: Antiuterotrophic activity in mice at 2.5 ug dose; assay type: functional; summary of the method: as §2
[29] = molecular target: T1, Estrogen receptor (Mus musculus); experiment: Percent inhibition of estrone-stimulated uterine growth in immature mouse at 2.5 ug dose; assay type: functional; summary of the method: as §2
Rattus norvegicus [30] = experiment: Effect on DMBA-induced hormone-dependent mammary carcinoma tumor growth in rats at 4.0 mg/kg/day (initial tumor number); assay type: functional; summary of the method: as §4
Mus musculus [31] = experiment: Effect on estrogen and progesterone receptors positive hormone-dependent postmenopausal human mammary carcinoma tumor growth in nude mice at 1.0 mg/kg/day dose; assay type: functional; summary of the method: as §1
Rattus norvegicus [32] = experiment: Effect on DMBA-induced hormone-dependent mammary carcinoma tumor number in rats at 4.0 mg/kg/day; assay type: functional; summary of the method: as §4
Rattus norvegicus [33] = experiment: Percent progression of DMBA-induced hormone-dependent mammary carcinoma in rats at 4.0 mg/kg/day; assay type: functional; summary of the method: as §4
Rattus norvegicus [34] = experiment: Percent unchanged DMBA-induced hormone-dependent mammary carcinoma in rats at 1.0 mg/kg/day; assay type: functional; summary of the method: as §4
Rattus norvegicus [35] = experiment: Effect on DMBA-induced hormone-dependent mammary carcinoma tumor number in rats at 1.0 mg/kg/day; assay type: functional; summary of the method: as §4
Rattus norvegicus [36] = experiment: Effect on DMBA-induced hormone-dependent mammary carcinoma tumor growth in rats at 1.0 mg/kg/day (initial tumor number); assay type: functional; summary of the method: as §4
Rattus norvegicus [37] = experiment: Effect on DMBA-induced hormone-dependent mammary carcinoma tumor number in rats at 2.0 mg/kg/day; assay type: functional; summary of the method: as §4
Rattus norvegicus [38] = experiment: Effect on DMBA-induced hormone-dependent mammary carcinoma tumor growth in rats at 1.0 mg/kg/day; assay type: functional; summary of the method: as §4
Rattus norvegicus [39] = experiment: Percent partial remission of DMBA-induced hormone-dependent mammary carcinoma in rats at 4.0 mg/kg/day; assay type: functional; summary of the method: as §4
Mus musculus [40] = experiment: Effect on estrogen and progesterone receptors positive hormone-dependent postmenopausal human mammary carcinoma tumor growth in nude mice at 2.6 mg/kg/day; assay type: functional; summary of the method: as §1
[41] = molecular target: T1, Estrogen receptor (Mus musculus); experiment: Uterotrophic activity in mice at 50 ug dose; assay type: functional, tissue-based; details: Uterus; summary of the method: as §3
[42] = molecular target: T1, Estrogen receptor (Mus musculus); experiment: Uterotrophic activity in mice at 1 ug dose; assay type: functional, tissue-based; details: Uterus; summary of the method: as §2
[43] = molecular target: T1, Estrogen receptor (Mus musculus); experiment: Uterotrophic activity in mice at 500 ug dose; assay type: functional, tissue-based; details: Uterus; summary of the method: as §3
Mus musculus [44] = experiment: Effect on estrogen and progesterone receptors positive hormone-dependent postmenopausal human mammary carcinoma tumor growth in nude mice at 2.4 mg/kg/day; assay type: functional; summary of the method: as §1

T1 sequence (O08537 whole entry, looked up): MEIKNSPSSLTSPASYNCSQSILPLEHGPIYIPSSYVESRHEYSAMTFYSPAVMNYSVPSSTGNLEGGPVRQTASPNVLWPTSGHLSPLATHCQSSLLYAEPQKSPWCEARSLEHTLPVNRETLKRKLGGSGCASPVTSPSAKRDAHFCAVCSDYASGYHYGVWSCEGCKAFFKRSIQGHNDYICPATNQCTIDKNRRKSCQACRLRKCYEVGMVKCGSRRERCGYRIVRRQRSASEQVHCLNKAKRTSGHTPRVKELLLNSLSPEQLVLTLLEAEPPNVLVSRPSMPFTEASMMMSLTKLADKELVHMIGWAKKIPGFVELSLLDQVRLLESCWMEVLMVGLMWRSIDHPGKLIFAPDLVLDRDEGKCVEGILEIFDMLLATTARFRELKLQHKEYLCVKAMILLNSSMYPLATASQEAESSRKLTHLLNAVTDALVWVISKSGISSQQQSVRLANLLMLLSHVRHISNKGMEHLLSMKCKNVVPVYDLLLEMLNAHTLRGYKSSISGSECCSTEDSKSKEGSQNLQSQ
T1 sequence (P19785 whole entry, looked up): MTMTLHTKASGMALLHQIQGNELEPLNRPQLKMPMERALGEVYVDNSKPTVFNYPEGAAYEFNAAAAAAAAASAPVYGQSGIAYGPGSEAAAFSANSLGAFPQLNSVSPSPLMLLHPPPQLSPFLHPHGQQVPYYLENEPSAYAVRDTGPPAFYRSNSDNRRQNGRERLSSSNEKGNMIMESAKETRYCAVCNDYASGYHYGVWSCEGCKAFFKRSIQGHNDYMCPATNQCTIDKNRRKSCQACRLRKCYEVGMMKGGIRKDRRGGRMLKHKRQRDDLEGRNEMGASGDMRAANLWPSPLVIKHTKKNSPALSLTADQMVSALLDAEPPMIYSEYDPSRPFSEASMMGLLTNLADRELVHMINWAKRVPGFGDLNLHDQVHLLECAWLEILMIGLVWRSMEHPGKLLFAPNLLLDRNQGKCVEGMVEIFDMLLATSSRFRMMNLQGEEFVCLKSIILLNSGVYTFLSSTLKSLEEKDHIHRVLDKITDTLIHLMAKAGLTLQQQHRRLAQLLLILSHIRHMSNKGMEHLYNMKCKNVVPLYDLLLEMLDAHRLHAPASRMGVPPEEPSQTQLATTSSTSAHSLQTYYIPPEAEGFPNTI

For `CCCC/C(=C(/CCCC)c1cccc(OC(C)=O)c1)c1cccc(OC(C)=O)c1`, the Tumor size (Mus musculus [1]) was 4.1 and the RBA [2] was 0.6%.

`CCCCC1(c2cccc(OC(C)=O)c2)OC1(CCCC)c1cccc(OC(C)=O)c1` (stereo not given) showed an Effect [3] of 42, an inhibition [4] of 38.8% and a Tumor size (Mus musculus [1]) of 3.37. The inhibition [5] was 2.2%, the Effect [6] was 32.4 and the inhibition [7] was 0.4%. For the same molecule, the Effect [8] was 34.3, the RBA [2] was 0.8% and the Effect [9] was 19.8. The Effect [10] was 35.5 and the Effect [11] was 42.4.

With `C[C@]12CC[C@@H]3c4ccc(O)cc4CC[C@H]3[C@@H]1CCC2=O` the Effect [12] was 40.7.

Molecule `CC/C(=C(/CC)c1cccc(O)c1)c1cccc(O)c1` has a Tumor size (Mus musculus [13]) of 1.76, a Tumors (Rattus norvegicus [14]) of 32% and an Effect [3] of 29.1. It also gave a Tumors (Rattus norvegicus [15]) of 25%, a Tumors (Rattus norvegicus [16]) of 17% and a Change (Rattus norvegicus [17]) of 2%. The Tumors (Rattus norvegicus [18]) was 26%, the inhibition [4] was 48% and the “Number of tumors at test beginning” value (Rattus norvegicus [19]) was 32. The Tumors (Rattus norvegicus [20]) was 32%, the Tumors (Rattus norvegicus [21]) was 27% and the Change (Rattus norvegicus [22]) was -26%. For the same molecule, the inhibition [5] was 45.1%, the Tumors (Rattus norvegicus [23]) was 24% and the Effect [6] was 28.1. It also gave an inhibition [24] of 42.8%, an Effect [25] of 29.9 and a Tumors (Rattus norvegicus [26]) of 15%. The Tumors (Rattus norvegicus [27]) was 23%, the Effect [28] was 38.3 and the inhibition [29] was 18.7%. For the same molecule, the No. of tumors (Rattus norvegicus [30]) was 37, the Tumor size (Mus musculus [31]) was 2.78 and the No. of tumors (Rattus norvegicus [32]) was 17. The Tumors (Rattus norvegicus [33]) was 19%, the Tumors (Rattus norvegicus [34]) was 38% and the No. of tumors (Rattus norvegicus [35]) was 34. It also gave an RBA [2] of 3.2%, a No. of tumors (Rattus norvegicus [36]) of 32 and a No. of tumors (Rattus norvegicus [37]) of 21. It also gave a Tumors (Rattus norvegicus [38]) of 40% and a Tumors (Rattus norvegicus [39]) of 22%.

Work on `CC/C(=C(/CC)c1cccc(OC(C)=O)c1)c1cccc(OC(C)=O)c1` yielded a Tumor size (Mus musculus [40]) of 2.3, an Effect [8] of 32.7 and an Effect [41] of 27.4. The RBA [2] was 2.2%, the Effect [9] was 24.3 and the Effect [42] was 15.9. For the same molecule, the Effect [43] was 42.

`CC(=O)Oc1cccc(/C(C)=C(\C)c2cccc(OC(C)=O)c2)c1` was tested, and the RBA [2] was 0.4% and the Tumor size (Mus musculus [44]) was 3.42.
